Bioassay records: PubChem BioAssay, Johns Hopkins Ion Channel Center
RGS4 inh: inhibitors of human RGS4. P49798. HEK293 M3R/RGS4 inducible, Fluo-4 calcium flux; active compounds read high; triggered by carbachol at its EC20. B-score at 10 µM. actives 0.45% (n = 310,000). AID 463165;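 active = B-score, a plate-corrected calcium signal, over three deviations above library mean, with baseline fluorescence within five deviations of library mean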;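 also: RGS4 expression induced by doxycycline in cells with stable M3 receptor; B-score is computed from the integrated fluorescence ratio over baseline after carbachol; higher B-score means a larger calcium signal and so more RGS4 inhibition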
Target sequence (P49798 whole entry, looked up): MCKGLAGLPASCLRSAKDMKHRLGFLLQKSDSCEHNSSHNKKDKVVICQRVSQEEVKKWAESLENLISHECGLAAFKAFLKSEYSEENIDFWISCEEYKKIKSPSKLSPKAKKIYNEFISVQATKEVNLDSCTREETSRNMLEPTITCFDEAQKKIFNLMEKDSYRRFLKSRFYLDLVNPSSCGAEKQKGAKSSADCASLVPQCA
MrgX1 antagonist: blocks BAM8-22 activation of human MrgX1 receptor. Q96LB2. MRGX1-HEK293 calcium flux, Fluo-4, BAM8-22 antagonism; active compounds read low. B-score at 10 µM. actives 1.3% (n = 310,000);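 active = calcium-response B-score plate-corrected more than 3 library SD below zero, starting fluorescence within 5 deviations, no agonist response on first addition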;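 also: peak minus trough fluorescence over baseline after final BAM8-22 challenge near maximal dose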
Target sequence (Q96LB2 whole entry, looked up): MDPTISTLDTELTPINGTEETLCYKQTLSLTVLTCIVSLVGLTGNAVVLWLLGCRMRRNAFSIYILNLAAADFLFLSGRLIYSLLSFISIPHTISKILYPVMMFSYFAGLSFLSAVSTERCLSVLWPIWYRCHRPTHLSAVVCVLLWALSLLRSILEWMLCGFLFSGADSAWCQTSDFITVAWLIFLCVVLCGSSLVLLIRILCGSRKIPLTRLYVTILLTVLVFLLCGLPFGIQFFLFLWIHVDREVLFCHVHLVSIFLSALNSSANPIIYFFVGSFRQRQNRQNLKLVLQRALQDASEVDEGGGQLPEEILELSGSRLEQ
MrgX1 agonist: agonists of human MrgX1 receptor; B-score at 10 µM; MrgX1-HEK293 cells, Fluo-4 calcium fluorescence, agonist mode; active compounds read high; actives 0.44% (n = 310,000); AID 588627;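 active = calcium response B-score plate-corrected fluorescence ratio at least 3 library SD, with starting fluorescence B-score inside 5 SD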
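Test system: HEK293 cells stably expressing human MrgX1 receptor; amount: 15,000 cells per well; doses: compound delivered in addition one of three; times: overnight plating before 1 h dye loading; detection: Fluo-4 NW calcium-flux fluorescence, kinetic read; read-out basis: B-scored fluorescence response ratio; controls: positive and negative controls per plate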
RGS4 act: potentiators or activators of RGS4; B-score at 10 µM; actives 0.92% (n = 310,000); HEK293 M3R/inducible RGS4, carbachol calcium flux Fluo4; active compounds read low; AID 463111;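 active = B-score of the integrated calcium signal more than 4 SD below the library mean, with starting fluorescence not abnormally high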;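 also: negative B-score means reduced calcium response which marks RGS4 activation or potentiation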
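Assay system: HEK293 FlpIn-TREx cells, stable M3R, doxycycline-inducible RGS4 / Probe or stimulus: carbachol, ECmax concentration / Times: overnight RGS4 induction, 30 min dye load 37 °C, 20 min compound RT / Signal: kinetic calcium fluorescence imaging with Fluo4-AM dye, 2 µM / Measure: Agonist-evoked peak-minus-minimum fluorescence over baseline, integrated ratio, B score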
MrgX1 PAM: allosterically activates human MrgX1 receptor signaling. Q96LB2. MrgX1-HEK293, Fluo-4 calcium flux, FDSS; active compounds read high. B-score at 10 µM. actives 0.63% (n = 310,000). AID 588675;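 active = plate-corrected calcium response at least 3 library SD above typical, normal starting fluorescence, not activating the receptor alone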;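 also: compound read alongside a low EC10 to EC30 dose of BAM8-22 agonist; peak minus trough fluorescence over baseline measured at the second addition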
MrgX1 allo conf: confirmation of human MrgX1 receptor positive allosteric modulators. MrgX1-HEK293, Fluo-4 calcium fluorescence, FDSS. actives 13% (n = 1,200). activation (ratio percentage), % at 10 µM. shares compounds with MrgX1 PAM. AID 602413;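 active = ratio at least 3 SD above the weak peptide control, stable starting fluorescence, no direct agonism earlier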;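 also: compound followed by low BAM8-22 agonist challenge near EC20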
HEK293 Ca flux: MrgX1 antagonist counter-screen hit in parental HEK293 cells; Fluo-4 calcium fluorescence, FDSS; actives 2% (n = 4,000); fluorescence ratio F(max-min)/F0 at 10 µM; shares compounds with MrgX1 antagonist;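 active = duplicate-averaged calcium fluorescence ratio at least three times the standard deviation of buffer wells, a nonspecific response in parental cells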
HEK293 Ca counter: counter-screen for MrgX1 allosteric activators: effect in parental HEK293 cells; shares compounds with MrgX1 antagonist; parental HEK293 calcium flux, Fluo-4 fluorescence ratio; active compounds read high; fluorescence ratio F(max-min)/F0 at 10 µM; actives 0.4% (n = 4,000); AID 624114;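 active = calcium fluorescence ratio, averaged over duplicates, at least 3 SD of the buffer-well ratio, meaning a nonspecific response in receptor-free cells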;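 also: untransfected parental HEK293 lacking MrgX1 used as counterscreen for MrgX1 allosteric activators; fluorescence change taken during the second addition on a kinetic imager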
HEK293 Ca cntr2: counter-screen for MrgX1 activators: effect in parental HEK293 cells. Fluo-4 calcium fluorescence (FDSS); active compounds read high. shares compounds with MrgX1 antagonist. actives 8.7% (n = 4,000). fluorescence ratio F(max-min)/F0 at 10 µM;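 active = calcium fluorescence ratio at least three times the spread of buffer wells, meaning a non-specific response in parental cells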
Numbers stand for hits. Hits are enriched below; roughly 3.5% of the tested compounds scored in any of these assays.

How did Cc1coc2cc3oc(=O)c(Cc4ccccc4)c(C)c3cc12 do in these assays?
RGS4 inh: inactive; MrgX1 antagonist: inactive; MrgX1 agonist: inactive; RGS4 act: inactive; MrgX1 PAM: inactive

Results for CCOC(=O)c1c(NC(=O)CN2CCOCC2)sc2c1CCCC2=O ?
RGS4 inh: inactive; MrgX1 antagonist: inactive; MrgX1 agonist: inactive; RGS4 act: inactive; MrgX1 PAM: inactive

How did COc1ccccc1NS(=O)(=O)c1cccc(NC(=O)c2[nH]c(C)c(C(C)=O)c2C)c1 do in these assays?
RGS4 inh: inactive; MrgX1 antagonist: inactive; MrgX1 agonist: inactive; RGS4 act: inactive; MrgX1 PAM: 7.4; MrgX1 allo conf: inactive; HEK293 Ca flux: inactive; HEK293 Ca counter: inactive; HEK293 Ca cntr2: inactive

What do the screens show for `CC(=O)Nc1nnc(CCN2CCCCC2)s1`?
RGS4 inh: inactive; MrgX1 antagonist: inactive; MrgX1 agonist: inactive; RGS4 act: inactive; MrgX1 PAM: inactive

Results for Nn1c(SCC(=O)Nc2cccc(S(N)(=O)=O)c2)nnc1C1CC1 ?
RGS4 inh: inactive; MrgX1 antagonist: inactive; MrgX1 agonist: inactive; RGS4 act: inactive; MrgX1 PAM: 7.84; MrgX1 allo conf: inactive; HEK293 Ca flux: inactive; HEK293 Ca counter: inactive; HEK293 Ca cntr2: inactive

How did COc1ccc2c(C)cc(SCC(=O)N(C)C3CCS(=O)(=O)C3)nc2c1 (stereo not drawn) do in these assays?
RGS4 inh: inactive; MrgX1 antagonist: inactive; MrgX1 agonist: inactive; RGS4 act: inactive; MrgX1 PAM: 10.3; MrgX1 allo conf: inactive; HEK293 Ca flux: inactive; HEK293 Ca counter: inactive; HEK293 Ca cntr2: inactive

What do the screens show for `O=C(Cn1cc2c(n1)CCCC2)Nc1ccccc1Br`?
RGS4 inh: inactive; MrgX1 antagonist: inactive; MrgX1 agonist: inactive; RGS4 act: inactive; MrgX1 PAM: 22; MrgX1 allo conf: inactive; HEK293 Ca flux: inactive; HEK293 Ca counter: inactive; HEK293 Ca cntr2: inactive

Results for N#Cc1nc(-c2ccc(F)cc2)oc1N1CCC(C(N)=O)CC1 ?
RGS4 inh: inactive; MrgX1 antagonist: inactive; MrgX1 agonist: inactive; RGS4 act: inactive; MrgX1 PAM: inactive

Results for O=C(c1cc(-c2ccncc2)nc2ccc(Br)cc12)N1CCN(c2ccccn2)CC1 ?
RGS4 inh: inactive; MrgX1 antagonist: inactive; MrgX1 agonist: inactive; RGS4 act: inactive; MrgX1 PAM: inactive

What do the screens show for `Cc1sc2ncnc(N3CCC(C)CC3)c2c1C`?
RGS4 inh: inactive; MrgX1 antagonist: inactive; MrgX1 agonist: inactive; RGS4 act: inactive; MrgX1 PAM: 18; MrgX1 allo conf: 4.3%; HEK293 Ca flux: inactive; HEK293 Ca counter: inactive; HEK293 Ca cntr2: inactive

How did O=C1C2CCCCN2C(=O)N1CCCCN1CCN(c2ccccc2Oc2ccccc2)CC1 (stereo not drawn) do in these assays?
RGS4 inh: inactive; MrgX1 antagonist: inactive; MrgX1 agonist: inactive; RGS4 act: inactive; MrgX1 PAM: inactive

Results for COCc1cc(Sc2ccc(Cl)cc2)nc(-c2ccccc2)n1 ?
RGS4 inh: inactive; MrgX1 antagonist: inactive; MrgX1 agonist: inactive; RGS4 act: inactive; MrgX1 PAM: 14; MrgX1 allo conf: inactive; HEK293 Ca flux: inactive; HEK293 Ca counter: inactive; HEK293 Ca cntr2: inactive

Results for CCOC(=O)C1C(=O)NC(c2ccccc2)=NC1c1ccc(OC)cc1 (stereo not drawn) ?
RGS4 inh: inactive; MrgX1 antagonist: inactive; MrgX1 agonist: inactive; RGS4 act: inactive; MrgX1 PAM: 12; MrgX1 allo conf: inactive; HEK293 Ca flux: inactive; HEK293 Ca counter: inactive; HEK293 Ca cntr2: inactive

What do the screens show for `CCCCC(=O)NC(=S)Nc1c(C)cc(Br)cc1C`?
RGS4 inh: inactive; MrgX1 antagonist: inactive; MrgX1 agonist: inactive; RGS4 act: inactive; MrgX1 PAM: 9.3; MrgX1 allo conf: inactive; HEK293 Ca flux: inactive; HEK293 Ca counter: inactive; HEK293 Ca cntr2: inactive

How did NC(=O)c1c(NC(=O)C2c3ccccc3Oc3ccccc32)sc2c1CCCCC2 do in these assays?
RGS4 inh: inactive; MrgX1 antagonist: inactive; MrgX1 agonist: inactive; RGS4 act: inactive; MrgX1 PAM: 13; MrgX1 allo conf: inactive; HEK293 Ca flux: inactive; HEK293 Ca counter: inactive; HEK293 Ca cntr2: inactive

Results for COCCC(=O)N1CCC(Oc2ccc(C(=O)NCCc3ccccn3)cc2)CC1 ?
RGS4 inh: inactive; MrgX1 antagonist: inactive; MrgX1 agonist: inactive; RGS4 act: inactive; MrgX1 PAM: inactive

How did Cc1ccc(C)c(SCC(=O)OCC(=O)c2ccco2)c1 do in these assays?
RGS4 inh: inactive; MrgX1 antagonist: inactive; MrgX1 agonist: inactive; RGS4 act: inactive; MrgX1 PAM: inactive

Results for C#CCNC(=O)C1=C[C@H](C2CCCCC2)[C@@H](CCCO)[C@H](OCC)O1 ?
RGS4 inh: inactive; MrgX1 antagonist: inactive; MrgX1 agonist: inactive; RGS4 act: inactive; MrgX1 PAM: inactive

Results for COCc1cc(N2CCN(c3ccccc3F)CC2)nc(-c2ccccc2)n1 ?
RGS4 inh: inactive; MrgX1 antagonist: inactive; MrgX1 agonist: inactive; RGS4 act: inactive; MrgX1 PAM: inactive

Results for COc1ccc(CCNC(=O)Cn2nnc3ccccc3c2=O)cc1 ?
RGS4 inh: inactive; MrgX1 antagonist: inactive; MrgX1 agonist: inactive; RGS4 act: inactive; MrgX1 PAM: inactive

How did O=C1NC(Cc2ccccc2)C(=O)Nc2ccc(Br)cc21 (stereo not drawn) do in these assays?
RGS4 inh: inactive; MrgX1 antagonist: inactive; MrgX1 agonist: inactive; RGS4 act: inactive; MrgX1 PAM: 9.1; MrgX1 allo conf: inactive; HEK293 Ca flux: inactive; HEK293 Ca counter: inactive; HEK293 Ca cntr2: inactive

What do the screens show for `CC1CCCC(NS(=O)(=O)c2cc3c(cc2Cl)NC(=O)CO3)C1C` (stereo not drawn)?
RGS4 inh: inactive; MrgX1 antagonist: inactive; MrgX1 agonist: inactive; RGS4 act: inactive; MrgX1 PAM: 21; MrgX1 allo conf: inactive; HEK293 Ca flux: inactive; HEK293 Ca counter: inactive; HEK293 Ca cntr2: inactive

How did O=[N+]([O-])c1cccc(S(=O)(=O)c2cccc([N+](=O)[O-])c2)c1 do in these assays?
RGS4 inh: inactive; MrgX1 antagonist: inactive; MrgX1 agonist: inactive; RGS4 act: inactive; MrgX1 PAM: inactive
